{"source": "ChEMBL document CHEMBL4020718", "about": "“Trifluoromethyl arylamides with antileukemia effect and intracellular inhibitory activity over serine/arginine-rich protein kinases (SRPKs)” (Eur J Med Chem, 2017)", "key": {"[1]": {"test_system": "NALM-6", "experiment": "Induction of autophagy in human NALM6 cells at 20 uM after 24 hrs by acridin orange staining based fluorescence microscopy", "assay_type": "functional, cell-based", "summary_of_the_method": "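Nalm6 (7x10^4/well) exposed 24 h to 20 µM or 0.4% DMSO, washed in PBS, stained with 1 µM acridine orange at 37 °C for 15 min, washed, resuspended in PBS; autophagosomes (red fluorescence) viewed by fluorescence microscopy; three experiments.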"}, "[2]": {"test_system": "HL-60", "experiment": "Cytotoxicity against human HL60 cells assessed as reduction in cell viability up to 200 uM after 48 hrs by MTT assay", "assay_type": "functional, cell-based", "settings": "Homo sapiens, HL-60, 48 h; read-out: IC50", "summary_of_the_method": "(§1)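 Cells (7x10^4/well) in RPMI-1640 with 10% FBS, 37 °C, 5% CO2; exposed to compound dilutions 0–200 µM (medium with 10% FBS, 0.4% DMSO) for 48 h. MTT added, 3 h at 37 °C, formazan dissolved in DMSO, absorbance 540 nm. IC50 from concentration–response; means ± standard deviation of three independent experiments.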"}, "[3]": {"test_system": "Jurkat", "experiment": "Cytotoxicity against human Jurkat cells assessed as reduction in cell viability up to 200 uM after 48 hrs by MTT assay", "assay_type": "functional, cell-based", "settings": "Homo sapiens, Jurkat, 48 h; read-out: IC50", "summary_of_the_method": "as §1"}, "[4]": {"test_system": "NALM-6", "experiment": "Cytotoxicity against human NALM6 cells assessed as reduction in cell viability up to 200 uM after 48 hrs by MTT assay", "assay_type": "functional, cell-based", "settings": "Homo sapiens, NALM-6, 48 h; read-out: IC50", "summary_of_the_method": "as §1"}, "[5]": {"test_system": "PBMC", "experiment": "Cytotoxicity against PHA-stimulated human PBMC assessed as reduction in cell viability at 25 uM after 48 hrs by MTT assay", "assay_type": "cell-based", "summary_of_the_method": "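Primary peripheral blood mononuclear cells seeded 1x10^5/well in complete RPMI; treated with 25 µM for 48 h. Viability by MTT (3 h, 37 °C, DMSO solubilization, 540 nm), vehicle taken as 100% viability; triplicate experiments, means ± standard deviation.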"}, "[6]": {"test_system": "NALM-6", "experiment": "Synergistic cytotoxicity against human NALM6 cells assessed as reduction in cell viability by measuring combination index at 1.5 uM after 48 hrs in presence of 0.5 nM vincristine by MTT assay", "assay_type": "functional"}, "[7]": {"test_system": "NALM-6", "experiment": "Synergistic cytotoxicity against human NALM6 cells assessed as reduction in cell viability by measuring combination index at 3 uM after 48 hrs in presence of 1 nM vincristine by MTT assay", "assay_type": "functional"}, "[8]": {"test_system": "NALM-6", "experiment": "Induction of apoptosis in human NALM6 cells assessed as viable cells at 20 uM after 12 hrs by Annexin-V/FITC propidium iodide staining based flow cytometric analysis (reference value: 92.11%)", "assay_type": "functional", "settings": "NALM-6, 12 h, read-out: Activity"}, "[9]": {"test_system": "NALM-6", "experiment": "Induction of apoptosis in human NALM6 cells assessed as early apoptotic cells at 20 uM after 12 hrs by Annexin-V/FITC propidium iodide staining based flow cytometric analysis (reference value: 7.40%)", "assay_type": "functional"}, "[10]": {"test_system": "NALM-6", "experiment": "Induction of apoptosis in human NALM6 cells assessed as late apoptotic cells at 20 uM after 12 hrs by Annexin-V/FITC propidium iodide staining based flow cytometric analysis (reference value: 0.45%)", "assay_type": "functional"}, "[11]": {"test_system": "NALM-6", "experiment": "Induction of apoptosis in human NALM6 cells assessed as necrotic cells at 20 uM after 12 hrs by Annexin-V/FITC propidium iodide staining based flow cytometric analysis (reference value: 0.04%)", "assay_type": "functional"}, "[12]": {"test_system": "NALM-6", "experiment": "Induction of apoptosis in human NALM6 cells assessed as viable cells at 20 uM after 24 hrs by Annexin-V/FITC propidium iodide staining based flow cytometric analysis (reference value: 90.10%)", "assay_type": "functional", "settings": "NALM-6, 24 h, read-out: Activity"}, "[13]": {"test_system": "NALM-6", "experiment": "Induction of apoptosis in human NALM6 cells assessed as early apoptotic cells at 20 uM after 24 hrs by Annexin-V/FITC propidium iodide staining based flow cytometric analysis (reference value: 8.22%)", "assay_type": "functional"}, "[14]": {"test_system": "NALM-6", "experiment": "Induction of apoptosis in human NALM6 cells assessed as late apoptotic cells at 20 uM after 24 hrs by Annexin-V/FITC propidium iodide staining based flow cytometric analysis (reference value: 1.68%)", "assay_type": "functional"}, "[15]": {"test_system": "NALM-6", "experiment": "Induction of apoptosis in human NALM6 cells assessed as necrotic cells at 20 uM after 24 hrs by Annexin-V/FITC propidium iodide staining based flow cytometric analysis (reference value: 0%)", "assay_type": "functional"}, "[16]": {"test_system": "HL-60", "experiment": "Antiproliferative activity against human HL60 cells at 20 uM by trypan blue dye exclusion assay", "assay_type": "functional, cell-based", "settings": "TDE = time-dependent effect", "summary_of_the_method": "(§2)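 Nalm6 at 1x10^4 or HL60 at 1.5x10^4 cells per well exposed to 20 µM; DMSO (0.4% v/v) as control. Viable cells counted by trypan blue exclusion on a hemocytometer at 0, 24, 48, 72 and 96 h; growth inhibition relative to control.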"}, "[17]": {"test_system": "NALM-6", "experiment": "Antiproliferative activity against human NALM6 cells at 20 uM by trypan blue dye exclusion assay", "assay_type": "functional, cell-based", "settings": "TDE = time-dependent effect", "summary_of_the_method": "as §2"}, "[18]": {"test_system": "HL-60", "experiment": "Cytotoxicity against human HL60 cells assessed as cell growth inhibition at 20 uM after 96 hrs by trypan blue dye exclusion assay relative to control", "assay_type": "functional", "settings": "HL-60, 96 h, read-out: GI", "summary_of_the_method": "as §2"}, "[19]": {"test_system": "NALM-6", "experiment": "Cytotoxicity against human NALM6 cells assessed as cell growth inhibition at 20 uM after 96 hrs by trypan blue dye exclusion assay relative to control", "assay_type": "functional", "settings": "NALM-6, 96 h, read-out: GI", "summary_of_the_method": "as §2"}, "[20]": {"test_system": "NALM-6", "experiment": "Effect on actin expression level in human NALM6 cells at 20 uM after 24 hrs by qRT-PCR analysis", "assay_type": "ADME, cell-based", "settings": "nalm-6, 24 h"}, "[21]": {"test_system": "NALM-6", "experiment": "Effect on SRPK1 expression level in human NALM6 cells at 20 uM after 24 hrs by Western blot analysis", "assay_type": "functional, cell-based", "summary_of_the_method": "(§3)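 Nalm6 treated 24 h at 20 µM (DMSO vehicle control), lysed at 2x10^7 cells/mL in PBS with 1% NP40, 1 mM EDTA, 150 mM NaCl, 10 mM Tris pH 7.4 plus protease/phosphatase inhibitors; on ice 10 min, sonicated, spun 15000 xg; SDS-PAGE, PVDF, milk block overnight, primary and secondary antibody 2 h each; representative of three.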"}, "[22]": {"test_system": "NALM-6", "experiment": "Effect on SRPK2 expression level in human NALM6 cells at 20 uM after 24 hrs by Western blot analysis", "assay_type": "functional, cell-based", "summary_of_the_method": "as §3"}, "[23]": {"test_system": "NALM-6", "experiment": "Effect on actin expression level in human NALM6 cells at 20 uM after 24 hrs by Western blot analysis", "assay_type": "ADME, cell-based", "settings": "nalm-6, 24 h", "summary_of_the_method": "as §3"}, "[24]": {"species": "Homo sapiens", "experiment": "Inhibition of SRPK in human NALM6 cells assessed as decrease in RON mRNA expression level at 20 uM after 24 hrs by qRT-PCR analysis", "assay_type": "cell-based", "summary_of_the_method": "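Nalm6 given 20 µM for 24 h with 0.4% DMSO control; mRNA isolated with Tri Reagent, quantified spectrophotometrically, integrity checked on 1% agarose, then RT-PCR for target transcripts; one representative of three experiments.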"}}, "note": "Active and inactive are the calls of the source. The calls are words filed in the database; no cut-off is given here.", "data": [{"molecule": "O=C(Nc1cc(C(F)(F)F)ccc1Nc1ccc(Br)cc1)c1ccccc1", "values": [{"measurement": "Activity", "setting": "[1]", "value": "Active"}, {"measurement": "IC50", "setting": "[2]", "value": 11.8, "unit": "µM"}, {"measurement": "IC50", "setting": "[3]", "value": 33.8, "unit": "µM"}, {"measurement": "IC50", "setting": "[4]", "value": 6, "unit": "µM"}, {"measurement": "Activity", "setting": "[5]", "value": "Non-Toxic"}, {"measurement": "CI", "setting": "[6]", "value": 0.56}, {"measurement": "CI", "setting": "[7]", "value": 1.05}, {"measurement": "viability at 20 µM", "setting": "[8]", "value": 85.9, "unit": "%"}, {"measurement": "Activity", "setting": "[9]", "value": 13.53, "unit": "%"}, {"measurement": "Activity", "setting": "[10]", "value": 0.52, "unit": "%"}, {"measurement": "Activity", "setting": "[11]", "value": 0.02, "unit": "%"}, {"measurement": "viability at 20 µM", "setting": "[12]", "value": 73.2, "unit": "%"}, {"measurement": "Activity", "setting": "[13]", "value": 24.73, "unit": "%"}, {"measurement": "Activity", "setting": "[14]", "value": 2.01, "unit": "%"}, {"measurement": "Activity", "setting": "[15]", "value": 0.01, "unit": "%"}, {"measurement": "Activity", "setting": "[16]", "value": "Tde"}, {"measurement": "Activity", "setting": "[17]", "value": "Tde"}, {"measurement": "inhibition of growth at 20 µM", "setting": "[18]", "value": 48, "unit": "%"}, {"measurement": "inhibition of growth at 20 µM", "setting": "[19]", "value": 72, "unit": "%"}, {"measurement": "Activity", "setting": "[20]", "value": "Non-Toxic"}, {"measurement": "Activity", "setting": "[21]", "value": "inactive"}, {"measurement": "Activity", "setting": "[22]", "value": "inactive"}, {"measurement": "Activity", "setting": "[23]", "value": "Non-Toxic"}, {"measurement": "inhibition", "setting": "[24]", "value": "Active"}]}]}
